According to ChEMBL document CHEMBL1124248, “Preparation and antischistosomal and antitumor activity of hycanthone and some of its congeners. Evidence for the mode of action of hycanthone” (1988):
Several values for one entry are separate records, joined by “and”; a condition that tells them apart may be missing. Identical values can stand only once.

Key:
[1] = (§1) Total radioactivity of [3H]HC was evaluated after 3 days; format: functional
Summary of the method: (§2)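 3H-labelled drug (0.02 µCi) was mixed with 50 µg calf thymus DNA in 0.1 M citrate-phosphate buffer, pH 7, and incubated in the dark for 1.5 h at 37 °C. The mix was diluted in saline and dialysed against saline at 4 °C. Duplicate samples drawn from inside the bags at intervals up to 4 days were counted directly.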

Schistosoma mansoni [2] = experiment: Incorporation of 0.7 M *10e6 [3H]uridine in hycanthone(HC) sensitive Schistosoma mansoni; format: functional
HeLa [3] = experiment: Incorporation of 2*10e-5 M [3H]uridine in HeLa cells in presence of HC measured as as TCA precipitable radioactivity compared with non treated controls; format: functional, cell-based; settings: Homo sapiens
Summary of the method: (§3)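 HeLa cells (10^6 per duplicate tube) were incubated 1 h with drug. [3H]uridine was then added and incubation continued 1 h with drug present. Cells were washed with cold saline and precipitated with 10% TCA. Precipitates were collected on glass filters, TCA-washed and counted. Values are % TCA-precipitable radioactivity versus untreated controls.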

Nucleic Acid [4] = experiment: In vitro binding of [3H]HC to calf thymus DNA after precipitation with alcohol and TCA was measured after 4 day; format: nucleic-acid assay; settings: Bos taurus
Summary of the method: (§4)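 0.02 µCi of 3H-labelled drug was added to 50 µg calf thymus DNA in 20 µL of 0.1 M citrate-phosphate buffer, pH 7. Incubated 1.5 h at 37 °C in the dark, diluted to 0.1 mL saline and dialyzed against saline at 4 °C for up to 4 days. Duplicate 10 µL samples taken from inside the bags at intervals were counted directly, or after TCA precipitation.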

Nucleic Acid [5] = experiment: In vitro binding of [3H]HC to calf thymus DNA was measured after 2 hours; format: nucleic-acid assay; settings: Bos taurus; summary of the method: as §4
Nucleic Acid [6] = experiment: In vitro binding of [3H]HC to calf thymus DNA after precipitation with alcohol and TCA was measured after 1 day; format: nucleic-acid assay; settings: Bos taurus; summary of the method: as §4
[7] = Total radioactivity of [3H]HC was evaluated after 2 hr; format: functional; summary of the method: as §2
[8] = as §1; format: functional; summary of the method: as §2; remark: listed apart in the source
Nucleic Acid [9] = experiment: Binding of 1x 10e-5 M [3H]HC to HeLa DNA; format: nucleic-acid assay; settings: Homo sapiens
Summary of the method: (§5)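 HeLa cells exposed 1 h to [3H]-labelled drug, washed three times with saline, then held 30 min at 37 °C in drug-free medium. After a 2 h digestion at 37 °C, crude DNA was ethanol-precipitated, purified on a CsCl density gradient, dialyzed and reprecipitated. DNA was quantified by A260. An aliquot was treated with DNase, and DNase-sensitive radioactivity was expressed as drug molecules per base pair.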

Nucleic Acid [10] = experiment: In vitro binding of [3H]HC to calf thymus DNA was measured after 4 day; format: nucleic-acid assay; settings: Bos taurus; summary of the method: as §4
Schistosoma mansoni [11] = experiment: Day 50% survival of worms in culture of HC sensitive Schistosoma mansoni; format: functional
Schistosoma mansoni [12] = experiment: Incorporation of 1.4 M*10e6 [3H]uridine in hycanthone(HC) resistant Schistosoma mansoni; format: functional
Summary of the method: (§6)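 Adult HC-resistant S. mansoni were treated in vitro, and [3H]uridine incorporation by the worms was measured. Values are % of control. Concentrations are given in M × 10^6.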

Schistosoma mansoni [13] = experiment: Incorporation of 1.4 M*10e6 [3H]uridine in hycanthone(HC) sensitive Schistosoma mansoni; format: functional
Nucleic Acid [14] = experiment: In vitro binding of [3H]HC to calf thymus DNA was measured after 2 days; format: nucleic-acid assay; settings: Bos taurus; summary of the method: as §4
Nucleic Acid [15] = experiment: Binding of 1x 10e-4 M [3H]HC to HeLa DNA; format: nucleic-acid assay; settings: Homo sapiens; summary of the method: as §5
HeLa [16] = experiment: Incorporation of 10e-5 M [3H]uridine in HeLa cells in absence of HC measured as as TCA precipitable radioactivity compared with non treated controls; format: functional, cell-based; settings: Homo sapiens
Summary of the method: (§7)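 HeLa cells (10^6 per duplicate tube) were exposed to drug for 1 h, washed three times with medium, then held 2 h in drug-free medium. [3H]uridine was added for 1 h. Cells were precipitated with 10% TCA, and precipitates were filter-collected and counted. Values are % TCA-precipitable radioactivity versus untreated controls.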

[17] = Total radioactivity of [3H]HC was evaluated after 2 hours; format: functional; summary of the method: as §2
HeLa [18] = experiment: Incorporation of [3H]uridine in HeLa cells after 2x10e-5 M HC measured as as TCA precipitable radioactivity compared with non treated controls; settings: Homo sapiens
Schistosoma mansoni [19] = experiment: Day 50% survival of worms in culture of HC resistant Schistosoma mansoni; format: functional
Summary of the method: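 Adult HC-resistant S. mansoni were exposed in vitro and kept in culture. The value is the day by which 50% of worms were dead. Cultures were ended at different times in different experiments. Concentrations are given in M × 10^6.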

HeLa [20] = experiment: Incorporation of 10e-5 M [3H]uridine in HeLa cells in presence of HC measured as as TCA precipitable radioactivity compared with non treated controls; format: functional, cell-based; settings: Homo sapiens; summary of the method: as §3
Nucleic Acid [21] = experiment: In vitro binding of [3H]HC to calf thymus DNA was measured after 1 day; format: nucleic-acid assay; settings: Bos taurus; summary of the method: as §4
Mus musculus [22] = experiment: In vivo antitumor activity against p-388 lymphocytic leukemia in mice at 60 mg/kg; format: functional
Summary of the method: (§8)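 Murine P388 lymphocytic leukemia model tested by the National Cancer Institute. Compound given once daily for 9 days; activity expressed as T/C.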

Nucleic Acid [23] = experiment: In vitro binding of [3H]HC to calf thymus DNA after precipitation with alcohol and TCA was measured; format: nucleic-acid assay; settings: Bos taurus; summary of the method: as §4
Nucleic Acid [24] = experiment: In vitro binding of [3H]HC to calf thymus DNA after precipitation with alcohol and TCA was measured after 2 day; format: nucleic-acid assay; settings: Bos taurus; summary of the method: as §4
HeLa [25] = experiment: Incorporation of 2*10e-5 M [3H]-uridine in HeLa cells in absence of HC measured as as TCA precipitable radioactivity compared with non treated controls; format: functional, cell-based; settings: Homo sapiens; summary of the method: as §7
Nucleic Acid [26] = experiment: In vitro binding of [3H]HC to calf thymus DNA after precipitation with alcohol and TCA was measured after 2 hours; format: nucleic-acid assay; settings: Bos taurus; summary of the method: as §4
Nucleic Acid [27] = experiment: In vitro binding of [3H]-HC to calf thymus DNA after precipitation with alcohol and TCA was measured after 3 days; format: nucleic-acid assay; settings: Bos taurus; summary of the method: as §4
Nucleic Acid [28] = experiment: Binding of 5x 10e-4 M [3H]HC to HeLa DNA; format: nucleic-acid assay; settings: Homo sapiens; summary of the method: as §5
Nucleic Acid [29] = experiment: In vitro binding of [3H]HC to calf thymus DNA was measured after 3 days; format: nucleic-acid assay; settings: Bos taurus; summary of the method: as §4
Nucleic Acid [30] = experiment: In vitro binding of [3H]HC to calf thymus DNA; format: nucleic-acid assay; settings: Bos taurus; summary of the method: as §4
Mus musculus [31] = experiment: In vivo antitumor activity against p-388 lymphocytic leukemia in mice at 6.25 mg/kg; format: functional; summary of the method: as §8
Schistosoma mansoni [32] = experiment: Incorporation of 5.5M*10e6 [3H]uridine in hycanthone(HC) sensitive Schistosoma mansoni; format: functional
Schistosoma mansoni [33] = experiment: Incorporation of 1.1 M *10e6 [3H]uridine in hycanthone(HC) sensitive Schistosoma mansoni; format: functional
Mus musculus [34] = experiment: In vivo antitumor activity against p-388 lymphocytic leukemia in mice at 3.12 mg/kg; format: functional; summary of the method: as §8
Schistosoma mansoni [35] = experiment: Incorporation of 5.5 M*10e6 [3H]uridine in hycanthone(HC) resistant Schistosoma mansoni; format: functional; summary of the method: as §6
Mus musculus [36] = experiment: In vivo antitumor activity against p-388 lymphocytic leukemia in mice at 25 mg/kg; format: functional; summary of the method: as §8
Schistosoma mansoni [37] = experiment: Incorporation of 1.1 M *10e6 [3H]uridine in hycanthone(HC) resistant Schistosoma mansoni; format: functional; summary of the method: as §6
Mus musculus [38] = experiment: In vivo antitumor activity against p-388 lymphocytic leukemia in mice at 12.5 mg/kg; format: functional; summary of the method: as §8
Mus musculus [39] = experiment: In vivo antitumor activity against p-388 lymphocytic leukemia in mice at 2.5 mg/kg; format: functional; summary of the method: as §8
Schistosoma mansoni [40] = experiment: Incorporation of 6M*10e6 [3H]uridine in hycanthone(HC) sensitive Schistosoma mansoni; format: functional
Mus musculus [41] = experiment: In vivo antitumor activity against p-388 lymphocytic leukemia in mice at 20 mg/kg; format: functional; summary of the method: as §8
Mus musculus [42] = experiment: In vivo antitumor activity against p-388 lymphocytic leukemia in mice at 10 mg/kg; format: functional; summary of the method: as §8
Mus musculus [43] = experiment: In vivo antitumor activity against p-388 lymphocytic leukemia in mice at 5 mg/kg; format: functional; summary of the method: as §8
Schistosoma mansoni [44] = experiment: Incorporation of 1.2 M *10e6 [3H]uridine in hycanthone(HC) sensitive Schistosoma mansoni; format: functional
Schistosoma mansoni [45] = experiment: Incorporation of 6M*10e6 [3H]uridine in hycanthone(HC) resistant Schistosoma mansoni; format: functional; summary of the method: as §6
Schistosoma mansoni [46] = experiment: Incorporation of 1.2 M *10e6 [3H]uridine in hycanthone(HC) resistant Schistosoma mansoni; format: functional; summary of the method: as §6

Question: Which Radioactivity [1] does the source give for CCN(CC)CCNc1ccc(CO)c2sc3ccccc3c(=O)c12 [HYCANTHONE] here?
Answer: 62 c.p.m.

Question: What about the Control (Schistosoma mansoni [2]) of the same molecule?
Answer: 20%

Question: What about the Radioactivity (HeLa [3]) of the same molecule?
Answer: 37%

Question: What about the Radioactivity (Nucleic Acid [4]) of the same molecule?
Answer: 200 c.p.m.

Question: What about the Radioactivity (Nucleic Acid [5]) of the same molecule?
Answer: 50000 c.p.m.

Question: What about the Radioactivity (Nucleic Acid [6]) of the same molecule?
Answer: 330 c.p.m.

Question: And the Radioactivity [7]?
Answer: 100 c.p.m.

Question: And the Radioactivity [8]?
Answer: 700 c.p.m.

Question: And the Drug mol/base pair (Nucleic Acid [9])?
Answer: < 4e-08

Question: And the Radioactivity (Nucleic Acid [10])?
Answer: 1100 c.p.m.

Question: What about the Effect (Schistosoma mansoni [11]) of the same molecule?
Answer: 7 days

Question: And the Control (Schistosoma mansoni [12])?
Answer: 98%

Question: And the Control (Schistosoma mansoni [13])?
Answer: 30%

Question: What about the Radioactivity (Nucleic Acid [14]) of the same molecule?
Answer: 2300 c.p.m.

Question: And the Drug mol/base pair (Nucleic Acid [15])?
Answer: < 4e-08

Question: What about the Radioactivity (HeLa [16]) of the same molecule?
Answer: 88%

Question: And the Radioactivity [17]?
Answer: 20500 c.p.m.

Question: And the Radioactivity (HeLa [18])?
Answer: 68%

Question: And the Effect (Schistosoma mansoni [19])?
Answer: >12 days

Question: And the Radioactivity (HeLa [20])?
Answer: 32%

Question: What about the Radioactivity (Nucleic Acid [21]) of the same molecule?
Answer: 3460 c.p.m.

Question: What about the T/C (Mus musculus [22]) of the same molecule?
Answer: 165

Question: What about the Radioactivity (Nucleic Acid [23]) of the same molecule?
Answer: 350 c.p.m.

Question: What about the Radioactivity (Nucleic Acid [24]) of the same molecule?
Answer: 275 c.p.m.

Question: And the Radioactivity (HeLa [25])?
Answer: 68%

Question: And the Radioactivity (Nucleic Acid [26])?
Answer: 430 c.p.m.

Question: What about the Radioactivity (Nucleic Acid [27]) of the same molecule?
Answer: 265 c.p.m.

Question: What about the Drug mol/base pair (Nucleic Acid [28]) of the same molecule?
Answer: 7e-07

Question: What about the Radioactivity (Nucleic Acid [29]) of the same molecule?
Answer: 1600 c.p.m.

Question: What about the Radioactivity (Nucleic Acid [30]) of the same molecule?
Answer: 235000 c.p.m.

Question: For CCCCNC(=O)OCc1ccc(NCCN(CC)CC)c2c(=O)c3ccccc3sc12, which T/C (Mus musculus [31]) is on record?
Answer: 135%

Question: What about the Control (Schistosoma mansoni [32]) of the same molecule?
Answer: 31%

Question: What about the Control (Schistosoma mansoni [33]) of the same molecule?
Answer: 34%

Question: And the T/C (Mus musculus [34])?
Answer: 119%

Question: What about the Control (Schistosoma mansoni [35]) of the same molecule?
Answer: 100%

Question: And the Effect (Schistosoma mansoni [11])?
Answer: >12 days

Question: What about the T/C (Mus musculus [36]) of the same molecule?
Answer: 129%

Question: And the Control (Schistosoma mansoni [37])?
Answer: 100%

Question: And the T/C (Mus musculus [38])?
Answer: 104%

Question: Which results are given for CCN(CC)CCNc1ccc(COC(=O)OC)c2sc3ccccc3c(=O)c12?
Answer: T/C (Mus musculus [39]): 118%; Control (Schistosoma mansoni [40]): 6%; T/C (Mus musculus [41]): 122%; T/C (Mus musculus [42]): 124%; T/C (Mus musculus [43]): 124%; Effect (Schistosoma mansoni [11]): 7 days and 6 days; Control (Schistosoma mansoni [44]): 32%; Control (Schistosoma mansoni [45]): 28%; Control (Schistosoma mansoni [46]): 80%; Effect (Schistosoma mansoni [19]): 13 days and 6 days
